# ChEMBL document CHEMBL3853270, “Influence of Birch Bark Triterpenes on Keratinocytes and Fibroblasts from Diabetic and Nondiabetic Donors” (2016)
# Active and inactive are the calls of the source. The calls are words filed in the database; no cut-off is given here.
# Assays:
# Assay type in all cases: functional
# [1] = Effect on wound healing activity in diabetic adult human primary keratinocytes assessed as upregulation of RANTES protein levels at 1.96 uM after 24 hrs by bead-based suspension array analysis; conditions: Keratinocyte
# [2] = system: Keratinocyte; experiment: Effect on actin cytoskeleton in human diabetic primary keratinocytes assessed as formation of cellular protrusions at 10 nM after 2 hrs by rhodamine phalloidin-staining based fluorescence microscopic analysis
# How it was run: (§1)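 Subconfluent cells on glass coverslips, collagen type I coated for fibroblasts; keratinocytes starved 2 days before stimulation. Exposure 2 h, then rhodamine-phalloidin staining (1:25 in PBS) and fluorescence microscopy. Controls were DMSO as solvent and PDGF (fibroblasts) or CNF1 (keratinocytes). Where used, p38-MAPK inhibitor LN 950 (100 nM) was added 30 min beforehand.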
# [3] = system: Fibroblast; experiment: Effect on pro-inflammatory related gene expression in diabetic adult human primary fibroblasts assessed as IL1R1 mRNA levels at 9.81 uM after 6 hrs by qPCR analysis
# How it was run: (§2)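 Primary human dermal fibroblasts (young or adult nondiabetic, adult diabetic donor) were treated for 6 h against a 0.1% DMSO solvent control. RNA from 320 000 cells per sample was measured by Fluidigm Biomark high-throughput qPCR. Values are fold change relative to solvent control, from four independent experiments, with SD. One-way ANOVA with Bonferroni post-test was applied.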
# [4] = system: Keratinocyte; experiment: Effect on chemokines related gene expression in non-diabetic adult human primary keratinocytes assessed as IL8 mRNA levels at 9.81 uM after 6 hrs by qPCR analysis
# [5] = system: Keratinocyte; experiment: Effect on AQP3 mRNA expression levels in non-diabetic adult human primary keratinocytes at 1.96 uM after 6 hrs by qPCR analysis
# How it was run: (§3)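 Primary keratinocytes from nondiabetic young and adult and diabetic adult donors; 400 000 cells per sample, 6 h exposure at 1.96 or 9.81 μM. RNA extracted and read on a high-throughput qPCR chip. Results are fold change versus 0.1% DMSO solvent control from 5−7 independent experiments over two donors per group, SD, one-way ANOVA with Bonferroni post-test.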
# [6] = Upregulation of wound healing activity related GM-CSF protein levels in non-diabetic adult human primary keratinocytes at 1.96 uM after 24 hrs by bead-based suspension array analysis; conditions: Keratinocyte
# [7] = system: Fibroblast; experiment: Effect on pro-inflammatory related gene expression in diabetic adult human primary fibroblasts assessed as PTGS2 mRNA levels at 9.81 uM after 6 hrs by qPCR analysis
# [8] = system: Keratinocyte; experiment: Effect on growth factor related gene expression in non-diabetic adult human primary keratinocytes assessed as GDF15 mRNA levels at 1.96 uM after 6 hrs by qPCR analysis
# How it was run: (§4)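 Primary human keratinocytes (nondiabetic young or adult, diabetic adult donors) were exposed to compound for 6 h, with 0.1% DMSO as solvent control. Total RNA came from 400 000 cells per sample and was assayed on a Fluidigm Biomark high-throughput qPCR chip. Results are fold change vs solvent control, from 2−4 independent experiments on two donors per group, with SD. Groups were compared by one-way ANOVA with Bonferroni post-test.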
# [9] = Effect on wound healing activity in diabetic adult human primary fibroblasts assessed as upregulation of soluble TNFR1 protein levels at 1.96 uM after 24 hrs by bead-based suspension array analysis; conditions: Fibroblast
# [10] = system: Keratinocyte; experiment: Effect on pro-inflammatory related gene expression in diabetic adult human primary keratinocytes assessed as TNF mRNA levels at 9.81 uM after 6 hrs by qPCR analysis
# [11] = system: Keratinocyte; experiment: Effect on antiinflammatory related gene expression in diabetic adult human primary keratinocytes assessed as NFKBIA mRNA levels at 1.96 uM after 6 hrs by qPCR analysis; how it was run: as §3
# [12] = system: Keratinocyte; experiment: Effect on pro-inflammatory related gene expression in diabetic adult human primary keratinocytes assessed as PTGS2 mRNA levels at 9.81 uM after 6 hrs by qPCR analysis
# [13] = system: Keratinocyte; experiment: Effect on pro-inflammatory related gene expression in diabetic adult human primary keratinocytes assessed as TNF mRNA levels at 1.96 uM after 6 hrs by qPCR analysis
# [14] = system: Keratinocyte; experiment: Effect on chemokines related gene expression in non-diabetic young human primary keratinocytes assessed as CXCL10 mRNA levels at 9.81 uM after 6 hrs by qPCR analysis; how it was run: as §4
# [15] = system: Fibroblast; experiment: Effect on chemokines related gene expression in diabetic adult human primary fibroblasts assessed as WDR26 mRNA levels at 9.81 uM after 6 hrs by qPCR analysis
# [16] = system: Fibroblast; experiment: Effect on actin cytoskeleton in human non-diabetic primary fibroblasts assessed as formation of thin elongated cellular body at 10 nM after 2 hrs by rhodamine phalloidin-staining based fluorescence microscopic analysis; how it was run: as §1
# [17] = system: Fibroblast; experiment: Effect on growth factor related gene expression in non-diabetic adult human primary fibroblasts assessed as GDF15 mRNA levels at 1.96 uM after 6 hrs by qPCR analysis; how it was run: as §2
# [18] = system: Fibroblast; experiment: Effect on growth factors related gene expression in non-diabetic adult human primary fibroblasts assessed as FGF2 mRNA levels at 1.96 uM after 6 hrs by qPCR analysis; how it was run: as §2
# [19] = system: Fibroblast; experiment: Effect on growth factors related gene expression in non-diabetic adult human primary fibroblasts assessed as FGF2 mRNA levels at 9.81 uM after 6 hrs by qPCR analysis; how it was run: as §2
# [20] = system: Fibroblast; experiment: Effect on antiinflammatory related gene expression in non-diabetic adult human primary fibroblasts assessed as NFKBIA mRNA levels at 9.81 uM after 6 hrs by qPCR analysis
# How it was run: (§5)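 Primary dermal fibroblasts from one nondiabetic young, one nondiabetic adult and one diabetic adult donor; 320 000 cells per sample, 6 h at 1.96 or 9.81 μM. RNA measured on a high-throughput qPCR chip. Fold change versus 0.1% DMSO control, four independent experiments, SD, one-way ANOVA with Bonferroni post-test.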
# [21] = Effect on wound healing activity in diabetic adult human primary keratinocytes assessed as upregulation of MIP1alpha protein levels at 1.96 uM after 24 hrs by bead-based suspension array analysis; conditions: Keratinocyte
# [22] = system: Fibroblast; experiment: Effect on chemokines related gene expression in non-diabetic adult human primary fibroblasts assessed as CCL2 mRNA levels at 9.81 uM after 6 hrs by qPCR analysis
# [23] = system: Fibroblast; experiment: Effect on pro-inflammatory related gene expression in non-diabetic adult human primary fibroblasts assessed as IL1R1 mRNA levels at 1.96 uM after 6 hrs by qPCR analysis
# [24] = system: Keratinocyte; experiment: Effect on pro-inflammatory related gene expression in non-diabetic adult human primary keratinocytes assessed as IL1B mRNA levels at 9.81 uM after 6 hrs by qPCR analysis
# [25] = Effect on wound healing activity in diabetic adult human primary keratinocytes assessed as upregulation of TNFalpha protein levels at 1.96 uM after 24 hrs by bead-based suspension array analysis; conditions: Keratinocyte
# [26] = system: Fibroblast; experiment: Effect on antioxidant related gene expression in diabetic adult human primary fibroblasts assessed as NFE2L2 mRNA levels at 1.96 uM after 6 hrs by qPCR analysis
# [27] = system: Keratinocyte; experiment: Effect on wound healing activity in diabetic adult human primary keratinocytes assessed as increase in soluble gp130 part of IL6 receptor protein levels at 1.96 uM after 24 hrs by bead-based suspension array analysis
# [28] = system: Fibroblast; experiment: Effect on antiinflammatory related gene expression in non-diabetic adult human primary fibroblasts assessed as SOCS3 mRNA levels at 9.81 uM after 6 hrs by qPCR analysis; how it was run: as §5
# [29] = system: Keratinocyte; experiment: Effect on growth factor related gene expression in diabetic adult human primary keratinocytes assessed as GDF15 mRNA levels at 1.96 uM after 6 hrs by qPCR analysis; how it was run: as §4
structure (smiles),measurement,setting,value
C=C(C)[C@@H]1CC[C@]2(CO)CC[C@]3(C)[C@H](CC[C@@H]4[C@@]5(C)CC[C@H](O)C(C)(C)[C@@H]5CC[C@]43C)[C@@H]12 [BETULIN],Activity,[1],Active
same,Activity,[2],Active
same,fold change (FC),[3],1.9
same,fold change (FC),[4],69.9
same,fold change (FC),[5],0.8
same,Activity,[6],Active
same,fold change (FC),[7],2.9
same,fold change (FC),[8],1
same,Activity,[9],Active
same,fold change (FC),[10],13
same,fold change (FC),[11],1.2
same,fold change (FC),[12],2.2
same,fold change (FC),[13],5.3
same,fold change (FC),[14],1.7
same,fold change (FC),[15],1.2
same,Activity,[16],Active
same,fold change (FC),[17],2.1
same,fold change (FC),[18],2.9
same,fold change (FC),[19],3.4
same,fold change (FC),[20],11
same,Activity,[21],Active
same,fold change (FC),[22],197
same,fold change (FC),[23],4.8
same,fold change (FC),[24],0.9
same,Activity,[25],Active
same,fold change (FC),[26],1.8
same,Activity,[27],Active
same,fold change (FC),[28],24.6
same,fold change (FC),[29],1.4
